Source: ChEMBL document CHEMBL1795294, “Modulation of the activity of histone acetyltransferases by long chain alkylidenemalonates (LoCAMs)” (Bioorg Med Chem, 2011)
The source made the active and inactive calls. No cut-off for these calls is given here.

Key:
U-937 [1] = test: Inhibition of histone acetyltransferase in human U937 cells assessed as increase of histone H3 acetylation level at 50 uM after 15 mins by Western blotting; assay type: cell-based
In short: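 U937 cells treated at 50 µM. Histones prepared by Triton extraction buffer lysis, then overnight 0.2 M HCl extraction at 4 °C, Bradford quantitation. Immunoblot with pan-acetyl-H3 antibody (1:1000), Ponceau Red staining as loading check.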

U-937 [2] = test: Induction of apoptosis in human U937 cells at 50 uM after 30 hrs using annexin V/propidium iodide double-staining by FACS analysis; assay type: functional
In short: (§1)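 U937 cells at 200,000 cells/mL, 37 °C, 5% CO2, exposed 30 h at 50 or 25 µM. Dose–response runs used 5–200 µM, with IC50 taken as the concentration giving 50% apoptosis. Annexin V/propidium iodide double staining, apoptotic subpopulations counted by FACS. Three independent experiments, mean ± SD.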

U-937 [3] = test: Cell cycle arrest in human U937 cells assessed as accumulation at S phase at 50 uM after 30 hrs using propidium iodide staining by flow cytometry; assay type: functional, cell-based
In short: (§2)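 U937 cells kept at 200,000 cells/mL, 37 °C, 5% CO2, treated 30 h at 50 or 25 µM. Phase distribution by flow cytometry. Three independent experiments, mean ± SD.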

U-937 [4] = test: Inhibition of histone acetyltransferase in human U937 cells assessed as inhibition of acetylation of histone H4 at K16 at 50 uM after 24 hrs by Western blotting; assay type: cell-based
In short: (§3)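 U937 cells treated 24 h at 50 µM. Acid-extracted histones (Triton buffer lysis, then 0.2 M HCl overnight at 4 °C) immunoblotted with site-specific antibodies (H3K9/K14/K18/K56ac, H4K5/K8/K16ac, pan-acetyl H4; 1:1000). Loading checked by Ponceau Red staining, or by histone H1 for pan-acetyl H4.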

[5] = target: Histone acetyltransferase p300 (Homo sapiens) (UniProt Q09472); test: Binding affinity to His6-tagged immobilized human KAT3B catalytic domain expressed in Sf9 cells by surface plasmon resonance assay
Histone acetyltransferase p300 (Homo sapiens), sequence (Q09472 whole entry, the tested form may be a part): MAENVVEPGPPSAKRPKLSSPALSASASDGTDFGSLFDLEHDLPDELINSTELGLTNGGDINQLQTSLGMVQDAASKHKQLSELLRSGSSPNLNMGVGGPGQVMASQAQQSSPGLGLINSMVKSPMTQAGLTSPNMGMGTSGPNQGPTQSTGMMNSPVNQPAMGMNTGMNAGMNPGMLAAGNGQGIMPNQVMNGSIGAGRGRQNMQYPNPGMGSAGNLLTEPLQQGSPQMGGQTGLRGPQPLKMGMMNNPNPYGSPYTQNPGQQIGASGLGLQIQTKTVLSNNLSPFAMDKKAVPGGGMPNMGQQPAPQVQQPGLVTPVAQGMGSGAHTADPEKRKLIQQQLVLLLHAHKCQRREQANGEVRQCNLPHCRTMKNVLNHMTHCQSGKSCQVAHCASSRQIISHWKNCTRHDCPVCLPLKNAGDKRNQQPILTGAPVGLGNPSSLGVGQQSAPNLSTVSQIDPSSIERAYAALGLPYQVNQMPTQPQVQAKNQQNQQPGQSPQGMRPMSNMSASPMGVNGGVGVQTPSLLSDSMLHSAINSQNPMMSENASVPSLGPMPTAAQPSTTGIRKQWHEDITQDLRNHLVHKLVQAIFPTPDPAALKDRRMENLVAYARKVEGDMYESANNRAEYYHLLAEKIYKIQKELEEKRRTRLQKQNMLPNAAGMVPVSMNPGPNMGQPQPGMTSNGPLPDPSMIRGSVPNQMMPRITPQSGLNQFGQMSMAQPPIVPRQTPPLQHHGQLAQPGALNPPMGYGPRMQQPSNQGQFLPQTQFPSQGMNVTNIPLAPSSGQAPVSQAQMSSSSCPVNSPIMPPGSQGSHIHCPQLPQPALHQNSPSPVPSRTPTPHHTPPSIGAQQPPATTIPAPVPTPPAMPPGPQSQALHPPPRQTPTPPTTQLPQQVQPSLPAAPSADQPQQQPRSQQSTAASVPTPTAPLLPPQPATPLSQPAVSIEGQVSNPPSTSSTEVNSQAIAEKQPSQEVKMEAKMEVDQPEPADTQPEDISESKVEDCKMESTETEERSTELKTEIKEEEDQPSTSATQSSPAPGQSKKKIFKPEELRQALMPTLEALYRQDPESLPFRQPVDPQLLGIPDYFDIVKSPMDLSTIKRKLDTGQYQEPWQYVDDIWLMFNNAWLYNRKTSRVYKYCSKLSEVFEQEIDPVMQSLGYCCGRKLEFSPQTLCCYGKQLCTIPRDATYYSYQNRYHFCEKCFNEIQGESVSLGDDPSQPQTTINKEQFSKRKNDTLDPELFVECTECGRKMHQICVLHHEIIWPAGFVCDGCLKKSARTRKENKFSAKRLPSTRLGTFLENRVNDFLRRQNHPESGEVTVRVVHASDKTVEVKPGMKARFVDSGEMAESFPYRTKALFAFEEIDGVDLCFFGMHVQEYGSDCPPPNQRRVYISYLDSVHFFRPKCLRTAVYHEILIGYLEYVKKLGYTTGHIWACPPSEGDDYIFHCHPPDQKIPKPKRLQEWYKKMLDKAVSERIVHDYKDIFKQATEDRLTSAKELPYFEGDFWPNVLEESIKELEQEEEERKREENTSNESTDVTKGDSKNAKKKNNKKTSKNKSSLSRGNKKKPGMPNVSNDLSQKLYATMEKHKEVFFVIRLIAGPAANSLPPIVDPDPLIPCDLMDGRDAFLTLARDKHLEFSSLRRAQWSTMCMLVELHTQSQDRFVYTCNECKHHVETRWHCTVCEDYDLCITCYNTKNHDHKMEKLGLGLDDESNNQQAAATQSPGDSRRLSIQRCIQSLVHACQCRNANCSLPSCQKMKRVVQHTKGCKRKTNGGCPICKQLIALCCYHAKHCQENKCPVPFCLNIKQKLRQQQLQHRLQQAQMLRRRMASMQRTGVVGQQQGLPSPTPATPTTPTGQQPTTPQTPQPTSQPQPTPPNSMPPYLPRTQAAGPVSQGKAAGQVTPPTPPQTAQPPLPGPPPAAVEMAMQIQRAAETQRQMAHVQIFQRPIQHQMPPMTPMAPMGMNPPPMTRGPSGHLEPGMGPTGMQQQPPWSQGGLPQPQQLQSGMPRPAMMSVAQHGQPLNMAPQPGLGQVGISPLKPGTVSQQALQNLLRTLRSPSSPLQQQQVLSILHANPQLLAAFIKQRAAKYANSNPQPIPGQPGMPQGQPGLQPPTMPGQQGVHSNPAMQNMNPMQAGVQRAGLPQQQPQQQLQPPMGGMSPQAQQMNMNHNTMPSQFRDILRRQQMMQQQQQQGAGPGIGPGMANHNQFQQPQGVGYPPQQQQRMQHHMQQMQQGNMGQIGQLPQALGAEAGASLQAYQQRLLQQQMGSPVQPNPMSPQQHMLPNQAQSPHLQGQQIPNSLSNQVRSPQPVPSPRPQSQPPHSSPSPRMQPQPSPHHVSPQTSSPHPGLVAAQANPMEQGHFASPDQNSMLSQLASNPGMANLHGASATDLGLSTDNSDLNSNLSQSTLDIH

[6] = target: Histone acetyltransferase p300 (Homo sapiens) (UniProt Q09472); test: Binding affinity to immobilized His6-tagged human full-length KAT3B expressed in Sf9 cells by surface plasmon resonance assay
U-937 [7] = test: Inhibition of histone acetyltransferase in human U937 cells assessed as inhibition of acetylation of histone H3 at K9 at 50 uM after 24 hrs by Western blotting; assay type: cell-based; in short: as §3
Albumin = Albumin (Bos taurus, UniProt P02769); test: Binding affinity to bovine serum albumin by surface plasmon resonance assay; settings: cattle
Albumin, sequence (P02769 whole entry): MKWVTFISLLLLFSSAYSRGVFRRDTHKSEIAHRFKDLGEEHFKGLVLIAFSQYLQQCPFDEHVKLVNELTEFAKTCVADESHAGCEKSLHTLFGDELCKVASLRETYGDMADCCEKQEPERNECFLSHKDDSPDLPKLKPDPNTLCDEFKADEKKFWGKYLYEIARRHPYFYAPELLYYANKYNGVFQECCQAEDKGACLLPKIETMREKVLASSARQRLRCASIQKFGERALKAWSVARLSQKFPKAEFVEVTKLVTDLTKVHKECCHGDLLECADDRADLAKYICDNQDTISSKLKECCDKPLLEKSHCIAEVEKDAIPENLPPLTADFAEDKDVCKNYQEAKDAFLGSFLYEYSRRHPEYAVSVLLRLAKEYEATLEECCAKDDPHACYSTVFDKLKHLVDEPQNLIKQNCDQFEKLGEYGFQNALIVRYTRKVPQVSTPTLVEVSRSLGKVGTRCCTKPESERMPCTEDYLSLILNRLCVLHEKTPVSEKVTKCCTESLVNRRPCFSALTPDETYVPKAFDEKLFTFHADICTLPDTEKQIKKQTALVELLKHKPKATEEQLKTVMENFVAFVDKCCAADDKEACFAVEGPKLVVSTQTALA

U-937 [8] = test: Inhibition of histone acetyltransferase in human U937 cells assessed as inhibition of acetylation of histone H4 at K8 at 50 uM after 24 hrs by Western blotting; assay type: cell-based; in short: as §3
[9] = target: CREB-binding protein (Homo sapiens) (UniProt Q92793); test: Inhibition of human recombinant KAT3A expressed in Escherichia coli BL21 using histone H4 peptide as substrate at 50 uM after 2 hrs relative to control
In short: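 Recombinant CBP fragment (aa 1098–1877) from E. coli BL21, affinity purified. Spotted on P81 paper in triplicate, washed with TCA/acetone, scintillation DPM compared with negative control, expressed as %.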

U-937 [10] = test: Inhibition of histone acetyltransferase in human U937 cells assessed as inhibition of acetylation of histone H3 at K18 at 50 uM after 24 hrs by Western blotting; assay type: cell-based; in short: as §3
[11] = target: Histone acetyltransferase KAT2B (Homo sapiens) (UniProt Q92831); test: Inhibition of human recombinant KAT2B using histone H4 peptide as substrate at 50 uM after 2 hrs
Histone acetyltransferase KAT2B (Homo sapiens), sequence (Q92831 whole entry, looked up, the tested form may be a part): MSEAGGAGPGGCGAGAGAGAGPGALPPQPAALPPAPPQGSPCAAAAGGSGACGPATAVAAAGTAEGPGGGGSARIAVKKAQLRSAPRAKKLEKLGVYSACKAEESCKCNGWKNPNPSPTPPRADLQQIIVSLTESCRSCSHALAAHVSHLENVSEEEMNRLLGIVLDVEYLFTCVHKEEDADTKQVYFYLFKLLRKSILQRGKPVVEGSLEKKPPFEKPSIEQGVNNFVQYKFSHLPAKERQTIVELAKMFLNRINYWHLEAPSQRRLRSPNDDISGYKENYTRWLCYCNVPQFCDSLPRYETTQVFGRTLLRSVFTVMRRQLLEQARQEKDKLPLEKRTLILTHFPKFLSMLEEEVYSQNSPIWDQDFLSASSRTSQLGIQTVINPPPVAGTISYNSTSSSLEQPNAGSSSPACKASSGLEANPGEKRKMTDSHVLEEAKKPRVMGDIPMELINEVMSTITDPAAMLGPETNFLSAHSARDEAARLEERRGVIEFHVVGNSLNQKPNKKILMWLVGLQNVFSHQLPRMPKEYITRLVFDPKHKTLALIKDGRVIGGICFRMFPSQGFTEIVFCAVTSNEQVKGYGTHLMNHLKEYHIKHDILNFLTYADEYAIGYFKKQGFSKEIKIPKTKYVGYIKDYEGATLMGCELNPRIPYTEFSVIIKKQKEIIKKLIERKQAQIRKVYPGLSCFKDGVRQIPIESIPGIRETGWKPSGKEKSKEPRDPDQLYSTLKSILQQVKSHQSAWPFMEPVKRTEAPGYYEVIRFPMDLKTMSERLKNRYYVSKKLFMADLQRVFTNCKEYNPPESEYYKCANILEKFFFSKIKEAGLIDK
In short: (§4)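 Human PCAF (200 ng) in KAT buffer with 10 µg histone H4 peptide (aa 2–24), 20 µM acetyl-CoA with 0.5 µCi/mL [3H]-acetyl-CoA, and compound at 50 µM final, 2 h at 37 °C. Spotted on P81 paper in triplicate, washed with TCA then acetone, scintillation counted. Activity given as % of untreated control (100%).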

U-937 [12] = test: Induction of granulocytic differentiation in human U937 after […] using propidium iodide staining by FACS analysis; assay type: functional, cell-based
MCF7 = test: Inhibition of histone acetyltransferase in human MCF7 cells assessed as increase of alpha-tubulin acetylation level at 15 and 30 uM after 15 mins by Western blotting
U-937 [13] = test: Inhibition of histone acetyltransferase in human U937 cells assessed as inhibition of acetylation of histone H3 at K56 at 50 uM after 24 hrs by Western blotting; assay type: cell-based; in short: as §3
U-937 [14] = test: Inhibition of histone acetyltransferase in human U937 cells assessed as inhibition of acetylation of histone H4 at K5 at 50 uM after 24 hrs by Western blotting; assay type: cell-based; in short: as §3
U-937 [15] = test: Inhibition of histone acetyltransferase in human U937 cells assessed as inhibition of acetylation of histone H3 at K14 at 50 uM after 24 hrs by Western blotting; assay type: cell-based; in short: as §3
U-937 [16] = test: Induction of apoptosis in human U937 cells at 25 uM after 30 hrs using annexin V/propidium iodide double-staining by FACS analysis; assay type: functional, cell-based; in short: as §1
[17] = target: Histone deacetylase (Homo sapiens) (UniProt Q13547+O15379+Q9UBN7+Q92769+Q9UQL6+Q8WUI4+Q9BY41+Q96DB2+P56524+Q9UKV0+Q969S8); test: Inhibition of HDAC in human U937 cells at 50 uM after 15 mins by Western blotting; assay type: cell-based; settings: U-937
U-937 [18] = test: Cell cycle arrest in human U937 cells assessed as accumulation at S phase at 25 uM after 30 hrs using propidium iodide staining by flow cytometry; assay type: functional, cell-based; in short: as §2
U-937 [19] = test: Induction of apoptosis in human U937 cells after 30 hrs using annexin V/propidium iodide double-staining by FACS analysis; assay type: functional, cell-based; settings: U-937, 30 h; in short: as §1
[20] = target: Histone acetyltransferase KAT2B (Homo sapiens) (UniProt Q92831); test: Increase of human recombinant KAT2B acetylation activity using histone H4 peptide as substrate at 50 uM after 2 hrs; in short: as §4
U-937 [21] = test: Inhibition of histone acetyltransferase in human U937 cells assessed as increase of acetylation of histone H3 at K18 at 50 uM after 24 hrs by Western blotting; assay type: cell-based; in short: as §3
U-937 [22] = test: Inhibition of histone acetyltransferase in human U937 cells assessed as increase of acetylation of histone H3 at K9 at 50 uM after 24 hrs by Western blotting; assay type: cell-based; in short: as §3
U-937 [23] = test: Inhibition of histone acetyltransferase in human U937 cells assessed as increase of pan-acetylated histone H4 level at 50 uM after 24 hrs by Western blotting; assay type: cell-based; in short: as §3

| SMILES | inhibition [9] | inhibition [11] | inhibition [17] | inhibition (U-937 [1]) | Activity (U-937 [12]) | inhibition (MCF7) | Activity (U-937 [16]) | Activity (U-937 [18]) | other results |
| --- | --- | --- | --- | --- | --- | --- | --- | --- | --- |
| CCCCCCCCCCCCCCCC1C(=O)OC(C)(C)OC1=O | Active | Active | inactive | inactive | inactive | inactive | inactive | inactive |  |
| CCCCCCCCCCC=C(C(=O)OCC)C(=O)OCC | Active | Active |  | Active | inactive | inactive |  |  | Activity (U-937 [2]): 25.4%; Activity (U-937 [3]): Active; inhibition (U-937 [4]): Active; Activity [5]: inactive; Activity [6]: Dose-dependent effect; inhibition (U-937 [7]): Active; Activity (Albumin): Not Active; inhibition (U-937 [8]): inactive; IC50 (U-937 [19]): 156 µM; inhibition (U-937 [10]): Active; inhibition (U-937 [13]): Active; inhibition (U-937 [14]): Active; inhibition (U-937 [15]): Active |
| CCCCCCCCCCCCCCC(N)=C(C(=O)OCC)C(=O)OCC |  |  |  |  | inactive |  | inactive | inactive |  |
| CCCCCCCCCCCCCC(C)=C(C(=O)OCC)C(=O)OCC | Active |  | inactive | inactive | inactive | inactive | inactive | inactive |  |
| CCCCCCCCCCCCCCC(O)=C(C(=O)OCC)C(=O)OCC | 52% |  | inactive | inactive | inactive | inactive | inactive | inactive | Activity [20]: Active |
| CCCCCCCCCCCCCCC(C)=C(C(=O)OCC)C(=O)OCC | Active |  | inactive | inactive | inactive | inactive | inactive | inactive |  |
| CCCCCCCCCCCCCCCCC(O)=C(C(=O)OCC)C(=O)OCC | Active |  | inactive | inactive | inactive | inactive | inactive | inactive |  |
| CCCCCCCCCCCC=C(C(=O)OCC)C(=O)OCC | Active | Active |  | Active | inactive | inactive |  |  | Activity (U-937 [2]): 60.2%; Activity (U-937 [3]): Active; inhibition (U-937 [4]): Active; Activity [5]: inactive; Activity [6]: Dose-dependent effect; Activity (Albumin): Not Active; inhibition (U-937 [21]): Active; inhibition (U-937 [8]): inactive; IC50 (U-937 [19]): 84.2 µM; inhibition (U-937 [22]): Active; inhibition (U-937 [13]): Active; inhibition (U-937 [14]): Active; inhibition (U-937 [23]): Active; inhibition (U-937 [15]): Active |
| C=CC/C=C\C/C=C\CCCCCCCc1cccc(O)c1C(=O)O | 62% |  |  |  |  |  |  |  |  |

The next lines start with results.

| inhibition [9] | inhibition [11] | inhibition [17] | SMILES | inhibition (U-937 [1]) | Activity (U-937 [12]) | inhibition (MCF7) | Activity (U-937 [16]) | Activity (U-937 [18]) | other results |
| --- | --- | --- | --- | --- | --- | --- | --- | --- | --- |
| 79% | Active |  | CCCCCCCCCCCCCCC=C(C(C)=O)C(C)=O | Active | inactive | inactive |  |  | Activity (U-937 [2]): Active; Activity (U-937 [3]): Active; inhibition (U-937 [4]): inactive; Activity [5]: inactive; Activity [6]: Dose-dependent effect; inhibition (U-937 [7]): Active; Activity (Albumin): Not Active; inhibition (U-937 [8]): inactive; inhibition (U-937 [10]): inactive; inhibition (U-937 [13]): inactive; inhibition (U-937 [14]): inactive; inhibition (U-937 [15]): Active |
| Active |  | inactive | CCCCCCCCCCCCCCCC(C(=O)OCC)C(=O)OCC | inactive | inactive | inactive | inactive | inactive |  |
| Active | Active | inactive | CCCCCCCCCCCCCC(C(=O)OCC)C(=O)OCC | inactive | inactive | inactive | inactive | inactive |  |
| Active |  | inactive | CCCCCCCCCCCCCCC(C(=O)OCC)C(=O)OCC | inactive | inactive | inactive | inactive | inactive |  |
| Active |  | inactive | CCCCCCCCCCCCCCC(Cl)=C(C(=O)OCC)C(=O)OCC | inactive | inactive | inactive | inactive | inactive | Activity [20]: Active |
| Active | Active | inactive | CCCCCCCCCCCCCCC=C1C(=O)OC(C)(C)OC1=O | inactive | inactive | inactive | inactive | inactive |  |
| Active |  | inactive | CCCCCCCCCCCCCC=C(C(=O)OCC)C(=O)OCC | Active | inactive | inactive |  |  | Activity (U-937 [2]): 51.8%; Activity (U-937 [3]): Active; inhibition (U-937 [4]): Active; Activity [5]: Dose-dependent effect; Activity [6]: Dose-dependent effect; inhibition (U-937 [7]): Active; Activity (Albumin): Not Active; inhibition (U-937 [8]): inactive; IC50 (U-937 [19]): 42.9 µM; inhibition (U-937 [10]): Active; inhibition (U-937 [13]): Active; Activity [20]: Active; inhibition (U-937 [14]): Active; inhibition (U-937 [15]): Active |
| inactive | Active |  | CCCCCCCCCCCCC=C(C(=O)OCC)C(=O)OCC |  | inactive |  | inactive | inactive | inhibition (U-937 [4]): inactive; inhibition (U-937 [7]): Active; inhibition (U-937 [8]): inactive; inhibition (U-937 [10]): Active; inhibition (U-937 [13]): inactive; inhibition (U-937 [14]): inactive; inhibition (U-937 [15]): inactive |
